Results published in ChEMBL document CHEMBL1124643 (J Med Chem, 1989).

Legend:
[1] = target: T1, cGMP-specific 3',5'-cyclic phosphodiesterase (Bos taurus, UniProt Q28156); assay: Inhibitory activity against phosphodiesterase was determined in vitro using bovine aorta, at 1 uM cGMP for cGMP-PDE;Compound is insignificant.
Phosphodiesterase 1 [2] = target: T2, Phosphodiesterase 1 (Bos taurus, UniProt Q01061+P14100); assay: Inhibitory activity against […] phosphodiesterase was determined in vitro using bovine aorta, at 1 uM cGMP in the presence of calcium (10 uM) and calmodulin (15 nM); Compound is insignificant.; assay type: protein assay
[3] = target: T1, cGMP-specific 3',5'-cyclic phosphodiesterase; assay: Inhibition of cGMP-PDE phosphodiesterase from bovine aorta using 1 uM cGMP
How it was run: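 Enzyme from the 105000g supernatant, separated on DEAE-trisacryl with a 0–0.4 NaCl gradient; the cGMP-PDE peak was dialysed and stored at −80 °C. Assayed without calcium, with EGTA, at 1 μM cGMP, keeping hydrolysis ≤15%. Drugs were in DMSO or DMF, ≤1% final.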

[4] = target: cAMP phosphodiesterase (Bos taurus); assay: Inhibitory activity against phosphodiesterase was determined in vitro using bovine aorta, at 1 uM cAMP for cAMP-PDE.
Phosphodiesterase 1 [5] = target: T2, Phosphodiesterase 1; assay: Inhibitory activity against phosphodiesterase was determined in vitro using bovine aorta, at 1 uM cGMP in the presence of calcium (10 uM) and calmodulin (15 nM); assay type: protein assay
How it was run: (§1)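 Calmodulin-dependent PDE peak taken from DEAE-trisacryl gradient fractions of a 105000g vascular smooth muscle supernatant. Assayed with 1 μM cGMP substrate, CaCl2 and excess bovine brain calmodulin, keeping hydrolysis ≤15%. Drugs in DMSO or DMF, final solvent ≤1%. IC50 from linear regression of % activity vs log concentration, using at least six points. Mean ± SEM of three separate enzyme preparations.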

[6] = target: T1, cGMP-specific 3',5'-cyclic phosphodiesterase; assay: Inhibitory activity against phosphodiesterase was determined in vitro using bovine aorta, at 1 uM cGMP for cGMP-PDE.
[7] = target: cAMP phosphodiesterase (Bos taurus); assay: Inhibitory activity against phosphodiesterase was determined in vitro using bovine aorta, at 1 uM cAMP for cAMP-PDE.; remark: listed apart in the source
Phosphodiesterase 1 [8] = target: T2, Phosphodiesterase 1; assay: Inhibition of phosphodiesterase from bovine aorta with 1 uM cGMP calcium (10 uM) and calmodulin (15 nM) (insignificant); assay type: protein assay; how it was run: as §1
[9] = target: T1, cGMP-specific 3',5'-cyclic phosphodiesterase; assay: Inhibition of cGMP-PDE phosphodiesterase from bovine aorta using 1 uM cGMP (insignificant)
[10] = Inhibition of phosphodiesterase from bovine aorta with 1 uM cGMP calcium (10 uM) and calmodulin (15 nM); design: species or system Bos taurus; how it was run: as §1
[11] = target: cAMP phosphodiesterase (Bos taurus); assay: Inhibition of cAMP-PDE phosphodiesterase from bovine aorta using 1 uM cAMP (insignificant)

Row | IC50 (Phosphodiesterase 1 [2]) [M] | IC50 [4] | IC50 (Phosphodiesterase 1 [5]) | IC50 [6] [µM] | SMILES | further results
1 | – | 400 µM | > 0.001 M | > 1000 | COc1ccc(C2CNC(=O)C2)cc1OCCCC(=O)O (centres undefined) | –
2 | > 0.001 | – | – | – | COc1ccc(C2CNC(=O)C2C(=O)O)cc1OC (centres undefined) | IC50 [1]: > 1000 µM
3 | > 0.001 | – | – | – | COc1ccc(C2CC(=O)N(C(C)=O)C2)cc1OC (centres undefined) | IC50 [7]: 25 µM; IC50 [3]: > 1000 µM
4 | > 0.001 | – | – | – | CCCCOc1ccc(C2CNC(=O)C2)cc1 (centres undefined) | IC50 [11]: > 0.001 M; IC50 [1]: > 1000 µM
5 | – | 18 µM | > 0.001 M | > 1000 | COc1ccc(C2CNC(=O)C2)cc1OCC(C)C (centres undefined) | –
6 | > 0.001 | – | – | – | COc1cc2c(cc1OC)[C@@H]1CNC(=O)[C@@H]1CC2 | IC50 [7]: 220 µM; IC50 [1]: > 1000 µM
7 | – | > 0.001 M | > 0.001 M | > 1000 | COc1ccc(C2CNC(=O)C2)cc1O (centres undefined) | –
8 | – | – | > 0.001 M | > 1000 | COc1ccc(C2CNC(=O)C2)cc1OC (centres undefined) | –
9 | – | 30 µM | > 0.001 M | > 1000 | CCOC(=O)CCCOc1cc(C2CNC(=O)C2)ccc1OC (centres undefined) | –
10 | – | 13 µM | > 0.001 M | > 1000 | CCCCOc1cc(C2CNC(=O)C2)ccc1OC (centres undefined) | –
11 | > 0.001 | – | – | – | COc1ccc(C2CC(=O)N(Cc3ccccc3)C2)cc1OC (centres undefined) | IC50 [1]: > 1000 µM

Second part, the compound before the results:

Row | SMILES | IC50 (Phosphodiesterase 1 [2]) [M] | IC50 [4] | IC50 (Phosphodiesterase 1 [5]) | IC50 [6] [µM] | further results
12 | COc1ccc(C2CC(=O)N(C)C2)cc1OC (centres undefined) | > 0.001 | – | – | – | IC50 [1]: > 1000 µM
13 | CCCCOc1cccc(C2CNC(=O)C2)c1 (centres undefined) | – | > 0.001 M | > 0.001 M | – | IC50 [3]: > 1000 µM
14 | COc1cc2c(cc1OC)[C@H]1CC(=O)NC1C2 (some centres undefined) | > 0.001 | – | – | – | IC50 [7]: 800 µM; IC50 [1]: > 1000 µM
15 | CCCCOc1ccc(C2CNC(=O)C2)cc1OC (centres undefined) | – | > 0.001 M | > 0.001 M | > 1000 | –
16 | COc1ccc(C2CNC(=O)C2C)cc1OC (centres undefined) | – | 22 µM | > 0.001 M | > 1000 | –
17 | O=C1CC(c2ccccc2)CN1 (centres undefined) | – | – | > 0.001 M | – | IC50 [3]: > 1000 µM
18 | COc1ccc(C2CNC(=O)C2)cc1OCCCC(=O)N(C)C1CCCCC1 (centres undefined) | – | 34 µM | > 0.001 M | > 1000 | –
19 | COc1cc2c(cc1OC)[C@@H]1CNC(=O)[C@H]1CC2 | – | – | – | – | IC50 [7]: 138 µM; IC50 (Phosphodiesterase 1 [8]): > 0.001 M; IC50 [9]: > 1000 µM
20 | COc1cc2c(cc1OC)-c1c/c(=N\c3c(C)cc(C)cc3C)n(C)c(=O)n1CC2 [TREQUINSIN] | – | – | – | – | IC50 [3]: 5 µM; IC50 [10]: 13 µM
21 | CCCCNC(=O)CCCOc1cc(C2CNC(=O)C2)ccc1OC (centres undefined) | – | 16 µM | > 0.001 M | > 1000 | –
22 | CCCCOc1cc(C2CN=C(S)C2)ccc1OC (centres undefined) | > 0.001 | – | – | – | IC50 [7]: 500 µM; IC50 [3]: 195 µM
23 | COc1ccc(C2CCNC2)cc1OC.O=C(O)C(=O)O (centres undefined) | > 0.001 | – | – | – | IC50 [11]: > 0.001 M; IC50 [1]: > 1000 µM
24 | CCCCOc1cc(CC2CNC(=O)N2)ccc1OC (centres undefined) [RO-201724] | – | – | 940 µM | 380 | –
25 | CCC(C)COc1cc(C2CNC(=O)C2)ccc1OC (centres undefined) | – | – | > 0.001 M | 200 | –
26 | COc1ccc(C2CC(=O)N(c3ccccc3)C2)cc1OC (centres undefined) | – | – | – | – | IC50 [9]: > 1000 µM; IC50 [10]: 230 µM
27 | COc1ccc(C2CC(=O)N(C(=O)c3ccccc3)C2)cc1OC (centres undefined) | – | – | – | – | IC50 [7]: 58 µM; IC50 (Phosphodiesterase 1 [8]): > 0.001 M; IC50 [9]: > 1000 µM
28 | C#CCOc1cc(C2CNC(=O)C2)ccc1OC (centres undefined) | – | – | > 0.001 M | > 1000 | –
29 | CCOC(=O)C1C(=O)NCC1c1ccc(OC)c(OC)c1 (centres undefined) | > 0.001 | – | – | – | IC50 [7]: 21 µM; IC50 [1]: > 1000 µM
30 | COc1ccc(C2CNC(=O)C2)cc1OC1CCCC1 (centres undefined) [ROLIPRAM] | – | – | 2700 µM | – | –
31 | C=C(C)COc1cc(C2CNC(=O)C2)ccc1OC (centres undefined) | – | 24 µM | > 0.001 M | > 1000 | –
32 | COc1ccc(C2CNC(=O)C2)cc1OCc1ccccc1 (centres undefined) | – | 96 µM | > 0.001 M | 174 | –
